From PubChem BioAssay
CHO parental Ca: signal in parental CHO cells, OX1R antagonist counter-screen; parental CHO-K1, ATP-induced calcium, Fluo-8 fluorescence; inhibition, % at 5.6 µM; 330,000 tested, 0.63% active;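 active = inhibition above that plate's mean sample inhibition plus 3 SD, cut at about 26% in these data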;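 note: 0% = ATP-challenged DMSO wells and 100% = DMSO wells without ATP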
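Material – parental CHO cells · Reagent – ATP stimulus · Compound – single nominal dose of 5.6 µM per compound · Detection – Fluo-8 fluorescence · Read-out basis – percent inhibition of calcium signal · Controls – ATP-challenged DMSO wells low, unchallenged DMSO wells high · Repeats – no replicates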
OX1R antag-1: OX1R (human) antagonism; 330,000 tested, 1.8% active; OX1R-expressing cells, FRET antagonist read-out; O43613; inhibition, % at 6.6 µM; AID 485270; in the data active = inhibition mostly above about 38%, no sharp cut-off; inactive = mostly below about 40%;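 note: 0% = agonist challenge alone and 100% = reference antagonist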
GalR3 antag: human GalR3 antagonism; O60755; HEK293 GalR3-CNG cAMP membrane potential fluorescence; galR3 body fused to GalR1 C-terminus; inhibition, % at 3 µM; 360,000 tested, 0.44% active;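 active = inhibition above the screen-wide average plus 3 SD, cut at about 13% in these data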;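 note: forskolin and galanin both at EC90 stimulate the cells; cAMP rise reported by CNG channel membrane potential dye signal; 0% = forskolin plus galanin with DMSO and 100% = forskolin alone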
Target sequence (O60755 1-299 limits assumed): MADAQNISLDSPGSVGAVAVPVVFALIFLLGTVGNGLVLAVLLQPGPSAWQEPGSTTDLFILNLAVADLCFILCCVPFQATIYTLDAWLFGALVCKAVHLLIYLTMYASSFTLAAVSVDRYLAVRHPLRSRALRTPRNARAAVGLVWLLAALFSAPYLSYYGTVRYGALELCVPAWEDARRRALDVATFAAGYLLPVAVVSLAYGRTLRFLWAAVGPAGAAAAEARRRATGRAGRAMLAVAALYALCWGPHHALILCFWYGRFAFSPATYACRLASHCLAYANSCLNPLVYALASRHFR
OX1R antag-2: blocks the human orexin 1 receptor. O43613. CHO/OX1R cells, Fluo-8 calcium fluorescence, orexin A. inhibition, % at 5 µM. 330,000 tested, 0.43% active. AID 434989;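 active = inhibition above its plate's threshold, mean inhibition of all tested compounds on the plate plus 3 SD, cut at about 37% in these data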;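 note: 0% = orexin A challenge wells and 100% = SB-334867-A antagonist wells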
GPR7 antagonist: blocks human GPR7 receptor signaling | P48145 | GPR7-expressing cells, fluorescence antagonist assay | inhibition, % at 4.4 µM | 290,000 tested, 1.1% active | AID 1861; in the data active = inhibition above about 16%, passing the limit was not always enough;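 note: cells stimulated with the agonist NPW; 0% = agonist with vehicle and 100% = vehicle without agonist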
Target sequence (P48145 whole entry, looked up): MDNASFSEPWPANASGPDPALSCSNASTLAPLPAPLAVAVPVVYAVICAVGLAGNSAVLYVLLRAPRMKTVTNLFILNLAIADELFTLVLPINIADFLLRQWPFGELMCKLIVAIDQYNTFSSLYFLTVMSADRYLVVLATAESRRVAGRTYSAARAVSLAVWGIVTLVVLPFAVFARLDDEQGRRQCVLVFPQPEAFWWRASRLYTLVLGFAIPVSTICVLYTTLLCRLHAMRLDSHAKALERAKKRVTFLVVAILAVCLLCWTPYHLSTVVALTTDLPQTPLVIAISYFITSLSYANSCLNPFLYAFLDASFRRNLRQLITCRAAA
OX1R Fluo8 conf: confirmation of human orexin 1 receptor antagonists | shares compounds with OX1R antag-2 | CHO/OX1R cells, orexin A calcium Fluo-8 fluorescence | inhibition, % at 5 µM | 1,100 tested, 38% active; in the data active = inhibition above about 29%;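 note: 0% = agonist challenge alone and 100% = reference antagonist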
CHO Ca triplic: signal in parental CHO cells, OX1R antagonist counter-screen; parental CHO-K1, ATP-induced calcium, Fluo-8 fluorescence; 1,100 tested, 9.3% active; AID 492965; inhibition, % at 5.6 µM; shares compounds with OX1R antag-2;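 active = inhibition above a per-plate limit, the mean inhibition of that plate's test compounds plus 3 SD, cut at about 25% in these data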;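 note: 0% = ATP challenge with DMSO and 100% = DMSO without ATP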
Numbers without * were called inactive; / = no result shown. Compounds with a hit are over-represented: about 3.1% of the library has one in this group of screens.

SMILES | CHO parental Ca | OX1R antag-1 | GalR3 antag | OX1R antag-2 | GPR7 antagonist | OX1R Fluo8 conf | CHO Ca triplic
COC(=O)Cn1c(=O)c2c(nc3n2CC(C)CN3Cc2ccccc2)n(C)c1=O (configuration not stated) | -5 | 16 | 1 | 31 | 2 | -6 | -6
COc1ccc(Cl)cc1-c1cc(C(=O)Nc2ccc(Br)cc2)[nH]n1 | / | / | -10 | / | / | / | /
CCN(CC)S(=O)(=O)c1ccc2oc(C(=O)NCc3ccc(F)cc3)c(C)c2c1 | 20 | 13 | -2 | 25 | -3 | 0 | -5
Cc1cc(C)c(NC(=O)COC(=O)COc2ccc3c(C)cc(=O)oc3c2)c(Cl)c1 | -11 | 3 | -4 | -20 | / | / | /
COC(=O)c1ccc(NC(=S)NNC(=O)c2ccccc2)cc1 | -10 | 7 | 1 | 28 | 5 | 4 | 7
CC(C)Cc1cc(C(=O)N2CCCC(CO)(Cc3ccc(F)cc3)C2)no1 (configuration not stated) | -26 | 5 | -8 | -25 | 18 | / | /
CC1CCN(S(=O)(=O)c2ccc(NC(=O)c3ccncc3)cc2)CC1 | 1 | 16 | -6 | 1 | 4 | / | /
Cc1ccc(S(=O)(=O)N2CCOCC2)cc1NC(=O)COC(=O)COc1ccc(C#N)cc1 | / | / | 3 | / | / | / | /
C[C@@H]1CN([C@@H](C)CO)C(=O)c2cccc(NC(=O)Nc3ccc(F)cc3)c2O[C@@H]1CN(C)Cc1ccc(Oc2ccccc2)cc1 | 28 | 4 | -11 | 52* | / | 62* | 24
CC(C)C(=O)N1CCN(c2ccc(NC(=O)COc3ccccc3[N+](=O)[O-])cc2)CC1 | 8 | 51 | 0 | 28 | -22 | 27 | 4
Cn1nnnc1SCCNCc1ccccc1OCc1ccc(Cl)cc1 | 14 | 26 | -2 | -24 | 10 | / | /
O=C(NCc1ccccc1Cl)C1CCCN(S(=O)(=O)c2cccc3nsnc23)C1 (configuration not stated) | -29 | 20 | -4 | -4 | -4 | / | /
CC(=O)N(C)c1ccc(OCC(O)Cn2c(C)nc3ccccc32)cc1 (configuration not stated) | -7 | 6 | -5 | -4 | -4 | / | /
COc1ccc(S(=O)(=O)n2nc(OC(=O)c3c(-c4ccccc4Cl)noc3C)cc2N)cc1 | 4 | 41 | -3 | 36 | 15 | -8 | -13
COc1cc(CN2CC(=O)N(c3ccccc3Cl)C2=S)cc(OC)c1OC | 1 | 39 | -9 | 39 | -15 | 68* | 1
CCOc1ccc(OCCC(=O)OCC(=O)N(CC)c2c(N)n(Cc3ccccc3)c(=O)[nH]c2=O)cc1 | / | / | -4 | / | / | / | /
CC(=O)C1CCC2C3CC(O)C4=CC(=O)CCC4(C)C3C(=O)CC12C (configuration not stated) | / | / | -4 | / | / | / | /
NS(=O)(=O)OCC1CCCCC1 | -5 | 8 | 1 | -2 | 10 | / | /
O=C(CSCc1cccc(CSCC(=O)Nc2ccc3ccccc3c2)n1)Nc1ccc2ccccc2c1 | 12 | 33 | -5 | 38 | -14 | 31* | 12
COc1ccc(-c2cc(=O)c3cccc(CC(=O)O)c3o2)cc1 | / | / | -1 | / | / | / | /
CCOC(=O)/C(=C\c1ccccc1)C(=O)c1cc(C(C)=O)c(Nc2ccccc2)s1 | -10 | 3 | -5 | -34 | 4 | / | /
C=CCN(CC=C)C(=O)c1ccc(OC2CCN(C(C)=O)CC2)c(OC)c1 | -6 | 2 | -3 | -16 | -9 | / | /
O=C(CSC1=Nc2ccccc2C2CC=NN12)NCc1ccco1 (configuration not stated) | -4 | 33 | 1 | 57* | / | 24 | 4
CN1C(=O)[C@@]2(O[C@H]3c4ccccc4C=CN3C3=C2C(=O)CCC3)c2ccccc21 | / | / | -3 | / | / | / | /
C[C@@H]1CN([C@@H](C)CO)C(=O)CCCn2cc(nn2)CO[C@H]1CN(C)C(=O)Nc1ccccc1 | / | / | -6 | / | / | / | /
SMILES | CHO parental Ca | OX1R antag-1 | GalR3 antag | OX1R antag-2 | GPR7 antagonist | OX1R Fluo8 conf | CHO Ca triplic
COc1ccc(N(CC(=O)Nc2cccc(N(C)S(C)(=O)=O)c2)S(=O)(=O)c2ccccc2)cc1Cl | -6 | 68 | 9 | 59* | -7 | 56* | -3
COc1ccc(-c2cc(C(=O)Nc3c(Cl)cc(Cl)cc3Cl)c3ccccc3n2)cc1OC | -24 | 3 | -2 | -39 | -14 | / | /
Cc1ccc2c(c1)nnn2C1CCN(S(=O)(=O)c2cccc(S(=O)(=O)N(C)C)c2)CC1 | 22 | 35 | -7 | 35 | -2 | 38* | 25*
CSC(=Cc1ccc(C(=O)c2ccc(C)cc2)n1C)S(C)=O (configuration not stated) | / | / | -5 | / | / | / | /
O=C1OC(/C=C/c2ccccc2)=NC/1=C\c1cccnc1 | 6 | 23 | -4 | 50* | -6 | 4 | 1
O=C(c1ccc(-c2nc3ccccc3s2)s1)N1CCOCC1 | -9 | 30 | 2 | -19 | 2 | / | /
CC[n+]1c(/C=C/N(C)c2ccccc2)oc2ccc(Cl)cc21 | -5 | 6 | -4 | -4 | -8 | / | /
O=c1cc(-c2cccc(F)c2)[nH]c2ccccc12 | 0 | 4 | 2 | 3 | 13 | / | /
COc1ccc(OC)c(N(CC(=O)N2CCC(C)CC2)S(=O)(=O)c2ccc(OC)c(OC)c2)c1 | -16 | 22 | -4 | -32 | -10 | / | /
Cc1cccc(C)c1[N+](=O)[O-] | / | / | 0 | / | / | / | /
COc1ccc2c(c1)[C@@]1(OCCC=C[C@H]1C)C(=O)N2C/C=C(\C)CCC=C(C)C | / | / | -9 | / | / | / | /
COCc1cc(N2CCN(C(=O)OC(C)(C)C)C[C@@H]2C)ccc1N1CC[C@H](O)C1 | / | / | -4 | / | / | / | /
CC(=O)OC[C@]12CC[C@H]3[C@@](C)(CC[C@H]4C(C)(C)CCC[C@]34C)[C@@H]1C[C@@H](C1=CC(=O)O[C@@H]1OC(C)=O)O2 | 2 | 7 | / | -12 | / | / | /
COc1cc(CN2CCN(c3ncc(Cc4ccccc4)cn3)CC2)cc(OC)c1 | / | / | -4 | / | / | / | /
COC(=O)c1ccc2c(c1)C(C)(C)C(/C=C/c1ccc(O)cc1)=[N+]2C | 14 | 25 | -1 | 31 | 10 | 66* | 52*
CN(Cc1cn(Cc2ccccc2)nn1)C1CN(Cc2cn(Cc3ccccc3)nn2)S(=O)(=O)C1 (configuration not stated) | / | / | -5 | / | / | / | /
O=C(Nc1ccccc1)N1CCN(c2nc(-c3ccccc3)ns2)CC1 | -1 | 8 | 1 | -4 | -3 | / | /
O=C(NNC(=O)c1cccc(S(=O)(=O)N2CCc3ccccc32)c1)c1ccccc1 | / | / | -4 | / | -22 | / | /
COc1ccc(NC(=O)c2cc(-c3ccccc3Cl)on2)cc1OC | -25 | 41 | -5 | 37 | -22 | 30* | -3
COc1cc(/C=C/C(=O)O)ccc1O | -2 | 13 | -7 | -3 | / | / | /
CC1Cc2nc(SCC(=O)N3CCCCC3)n(C)c(=O)c2S1 (configuration not stated) | / | / | -3 | / | / | / | /
CCOc1ccccc1N1CCN(C(=O)c2ccc(S(=O)(=O)Nc3ccccc3)cc2)CC1 | 3 | 6 | 2 | 45* | / | 41* | -7
